According to ChEMBL document CHEMBL1143066, “Characterization and optimization of selective, nonpeptidic inhibitors of cathepsin S with an unprecedented binding mode” (J Med Chem, 2007):

Key:
Assay type in all cases: functional
[1] = substrate: CCCCc1ccc(-c2ccccc2OCC(=O)Nc2ccc3c(C)c(CC(=O)O)c(=O)oc3c2)c(F)c1F; assay: (§1) Activity of cathepsin S assessed as substrate cleavage efficiency
Summary of the method: (§2)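 Cathepsin S at 37 °C in pH 6.1 100 mM sodium phosphate, 100 mM NaCl, 1 mM DTT, 1 mM EDTA, 0.001% Tween-20. AMCA substrate added from DMSO at ≥6-fold below its K_M. Run in duplicate with and without enzyme. Fluorescence (ex 370/em 455 nm) read over up to 15 min. Slope gave V_max/K_M; k_cat/K_M used AMCA calibration and E-64c-titrated enzyme concentration.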

[2] = substrate: Cc1c(CC(=O)O)c(=O)oc2cc(NC(=O)COc3ccccc3-c3ccc(CC4CCCCC4)c(F)c3F)ccc12; assay: as §1; summary of the method: as §2
[3] = substrate: COc1ccc(-c2ccccc2OCC(=O)Nc2ccc3c(C)c(CC(=O)O)c(=O)oc3c2)c(F)c1F; assay: as §1; summary of the method: as §2
[4] = substrate: Cc1c(CC(=O)O)c(=O)oc2cc(NC(=O)COc3ccccc3-c3ccc(F)c(F)c3F)ccc12; assay: as §1; summary of the method: as §2
[5] = substrate: Cc1c(CC(=O)O)c(=O)oc2cc(NC(=O)COc3ccccc3-c3ccc(CC(C)C)c(F)c3F)ccc12; assay: as §1; summary of the method: as §2
[6] = substrate: CCc1ccc(-c2ccccc2OCC(=O)Nc2ccc3c(C)c(CC(=O)O)c(=O)oc3c2)c(F)c1F; assay: as §1; summary of the method: as §2
[7] = substrate: CCCc1ccc(-c2ccccc2OCC(=O)Nc2ccc3c(C)c(CC(=O)O)c(=O)oc3c2)c(F)c1F; assay: as §1; summary of the method: as §2

B1: Cathepsin S (Homo sapiens), P25774 (protein)
chain: MKRLVCVLLVCSSAVAQLHKDPTLDHHWHLWKKTYGKQYKEKNEEAVRRLIWEKNLKFVMLHNLEHSMGMHSYDLGMNHLGDMTSEEVMSLMSSLRVPSQWQRNITYKSNPNRILPDSVDWREKGCVTEVKYQGSCGACWAFSAVGALEAQLKLKTGKLVSLSAQNLVDCSTEKYGNKGCNGGFMTTAFQYIIDNKGIDSDASYPYKAMDQKCQYDSKYRAATCSKYTELPYGREDVLKEAVANKGPVSVGVDARHPSFFLYRSGVYYEPSCTQNVNHGVLVVGYGDLNGKEYWLVKNSWGHNFGEEGYIRMARNKGNHCGIASFPSYPEI
kcat/Km [1]: 85000 M⁻¹ s⁻¹
kcat/Km [2]: 15700 M⁻¹ s⁻¹
kcat/Km [3]: 2700 M⁻¹ s⁻¹
kcat/Km [4]: 27000 M⁻¹ s⁻¹
kcat/Km [5]: 288000 M⁻¹ s⁻¹
kcat/Km [6]: 25900 M⁻¹ s⁻¹
kcat/Km [7]: 145000 M⁻¹ s⁻¹
